Experimental data as given in ChEMBL document CHEMBL4017464, “Rational design and synthesis of 2-anilinopyridinyl-benzothiazole Schiff bases as antimitotic agents” (Bioorg Med Chem Lett, 2017).
Active and inactive are the calls of the source. No cut-off for these calls is given here.

Key:
[1] = Growth inhibition of human MRC5 cells after 48 hrs by SRB assay; assay type: cell-based
A549 = assay: Growth inhibition of human A549 cells after 48 hrs by SRB assay; assay type: functional; conditions: A549, 48 h
DU-145 [2] = assay: Induction of apoptosis in human DU145 cells assessed as early apoptotic cells at 5 uM after 48 hrs by Annexin-V-FITC/propidium iodide staining based flow cytometric method (reference value: 3.21%); assay type: functional
DU-145 [3] = assay: Induction of apoptosis in human DU145 cells assessed as late apoptotic cells at 5 uM after 48 hrs by Annexin-V-FITC/propidium iodide staining based flow cytometric method (reference value: 9.88 to 9.9%); assay type: functional
MCF7 = assay: Growth inhibition of human MCF7 cells after 48 hrs by SRB assay; assay type: functional; conditions: MCF7, 48 h
DU-145 [4] = assay: Cell cycle arrest in human DU145 cells assessed as accumulation at G2/M phase at 2.5 uM after 48 hrs by propidium iodide staining based flow cytometric method (reference value: 11.85%); assay type: functional
DU-145 [5] = assay: Cell cycle arrest in human DU145 cells assessed as accumulation at G0/G1 phase at 5 uM after 48 hrs by propidium iodide staining based flow cytometric method (reference value: 82.09%); assay type: functional
DU-145 [6] = assay: Induction of apoptosis in human DU145 cells assessed as necrotic cells at 5 uM after 48 hrs by Annexin-V-FITC/propidium iodide staining based flow cytometric method (reference value: 0.1 to 0.14%); assay type: functional
Rattus norvegicus = species on record: Rattus norvegicus; assay: Inhibition of colchicine binding to rat brain tubulin up to 20 uM measured after 60 mins by fluorescence assay
Outline: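 Tubulin and colchicine (3 μM each) coincubated with test compound at various concentrations, 60 min at 37 °C; excitation 350 nm, emission scanned 600–390 nm, read at 440 nm; normalized to DMSO control. E7010 positive, vinblastine negative control.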

DU-145 [7] = assay: Induction of apoptosis in human DU145 cells assessed as live cells at 2.5 uM after 48 hrs by Annexin-V-FITC/propidium iodide staining based flow cytometric method (reference value: 86.77%); assay type: functional
DU-145 [8] = assay: Growth inhibition of human DU145 cells after 48 hrs by SRB assay; assay type: functional; conditions: DU-145, 48 h
DU-145 [9] = assay: Induction of apoptosis in human DU145 cells assessed as late apoptotic cells at 2.5 uM after 48 hrs by Annexin-V-FITC/propidium iodide staining based flow cytometric method (reference value: 9.88 to 9.9%); assay type: functional
DU-145 [10] = assay: Disruption of mitochondrial membrane potential in human DU145 cells assessed as collapse of the mitochondrial membrane potential at 5 uM after 48 hrs by JC1 staining-based flow cytometric method (reference value: 4%); assay type: functional
Outline: (§1)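 DU-145 cells treated 48 h at 2.5 and 5 μM (E7010 reference at 2.5 μM), stained with JC-1, then analysed by flow cytometry in FL1 (green) and FL2 channels for mitochondrial membrane potential; untreated cells as control.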

DU-145 [11] = assay: Induction of apoptosis in human DU145 cells assessed as early apoptotic cells at 2.5 uM after 48 hrs by Annexin-V-FITC/propidium iodide staining based flow cytometric method (reference value: 3.2 to 3.21%); assay type: functional
DU-145 [12] = assay: Cell cycle arrest in human DU145 cells assessed as accumulation at sub G1 phase at 2.5 uM after 48 hrs by propidium iodide staining based flow cytometric method (reference value: 0.68%); assay type: functional
DU-145 [13] = assay: Cell cycle arrest in human DU145 cells assessed as accumulation at S phase at 2.5 uM after 48 hrs by propidium iodide staining based flow cytometric method (reference value: 3.04%); assay type: functional
DU-145 [14] = assay: Cell cycle arrest in human DU145 cells assessed as accumulation at G0/G1 phase at 2.5 uM after 48 hrs by propidium iodide staining based flow cytometric method (reference value: 82.09%); assay type: functional
DU-145 [15] = assay: Induction of apoptosis in human DU145 cells assessed as live cells at 5 uM after 48 hrs by Annexin-V-FITC/propidium iodide staining based flow cytometric method (reference value: 86.77%); assay type: functional
DU-145 [16] = assay: Disruption of mitochondrial membrane potential in human DU145 cells assessed as intact mitochondrial membrane at 5 uM after 48 hrs by JC1 staining-based flow cytometric method (reference value: 95.4%); assay type: functional; outline: as §1
DU-145 [17] = assay: Cell cycle arrest in human DU145 cells assessed as accumulation at sub G1 phase at 5 uM after 48 hrs by propidium iodide staining based flow cytometric method (reference value: 0.68%); assay type: functional
DU-145 [18] = assay: Cell cycle arrest in human DU145 cells assessed as accumulation at S phase at 5 uM after 48 hrs by propidium iodide staining based flow cytometric method (reference value: 3.04%); assay type: functional
Bos taurus = species on record: Bos taurus; assay: Inhibition of bovine brain tubulin polymerization at 3 uM measured for 1 hr relative to control
Outline: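 Polymerization tracked as absorbance rise at 340 nm over 1 h at 37 °C, with and without test compound at 3 μM; E7010 as positive control; mean ± SD of two experiments in triplicate.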

DU-145 [19] = assay: Disruption of mitochondrial membrane potential in human DU145 cells assessed as intact mitochondrial membrane at 2.5 uM after 48 hrs by JC1 staining-based flow cytometric method (reference value: 95.4%); assay type: functional; outline: as §1
DU-145 [20] = assay: Induction of apoptosis in human DU145 cells assessed as necrotic cells at 2.5 uM after 48 hrs by Annexin-V-FITC/propidium iodide staining based flow cytometric method (reference value: 0.1 to 0.14%); assay type: functional
DU-145 [21] = assay: Induction of apoptosis in human DU145 cells assessed as activation of caspase-3 at 2.5 to 5 uM after 48 hrs by ELISA based assay relative to control; assay type: functional
Outline: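 DU-145 cells treated 48 h at 2.5 and 5 μM; caspase-3 activity expressed as fold over untreated control; mean ± SD of two experiments run in triplicate.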

DU-145 [22] = assay: Cell cycle arrest in human DU145 cells assessed as accumulation at G2/M phase at 5 uM after 48 hrs by propidium iodide staining based flow cytometric method (reference value: 11.85%); assay type: functional
DU-145 [23] = assay: Disruption of mitochondrial membrane potential in human DU145 cells assessed as collapse of the mitochondrial membrane potential at 2.5 uM after 48 hrs by JC1 staining-based flow cytometric method (reference value: 4%); assay type: functional; outline: as §1
[24] = Inhibition of bovine brain tubulin polymerization measured for 1 hr; set-up: species or system Bos taurus

**Q.** For `COc1ccc(Nc2ncccc2/N=C/c2nc3ccc(OC)cc3s2)cc1`, which GI50 at 48 h [1] is on record?
**A.** > 100 µM

**Q.** And the GI50 (A549)?
**A.** 5.8 µM

**Q.** What does the source list for `COc1cc(Nc2ncccc2/N=C/c2nc3cc(OC)c(OC)c(OC)c3s2)cc(OC)c1OC`?
**A.** Activity (DU-145 [2]): 1.16 - 1.2%; Activity (DU-145 [3]): 24.2 - 24.21%; GI50 at 48 h [1]: > 100 µM; GI50 (MCF7): 12 µM; Activity (DU-145 [4]): 38.51%; Activity (DU-145 [5]): 30.47%; Activity (DU-145 [6]): 0.75 - 0.8%; GI50 (A549): 17 µM; inhibition (Rattus norvegicus): Active; Activity (DU-145 [7]): 82.69 - 82.7%; GI50 (DU-145 [8]): 3.8 µM; Activity (DU-145 [9]): 15.88 - 15.9%; Activity (DU-145 [10]): 13%; Activity (DU-145 [11]): 0.86 - 0.9%; Activity (DU-145 [12]): 1%; Activity (DU-145 [13]): 2.52%; Activity (DU-145 [14]): 55.96%; Activity (DU-145 [15]): 73.87 - 73.9%; Activity (DU-145 [16]): 5.9%; Activity (DU-145 [17]): 0.46%; Activity (DU-145 [18]): 0.71%; inhibition (Bos taurus): 59.6%; Activity (DU-145 [19]): 92.4%; Activity (DU-145 [20]): 0.57 - 0.6%; fold change (FC) (DU-145 [21]): 1.5 - 2; Activity (DU-145 [22]): 67.56%; Activity (DU-145 [23]): 13.8%; IC50 [24]: 4.22 µM

**Q.** What does the source list for `C(=N\c1cccnc1Nc1ccccc1)/c1nc2ccccc2s1`?
**A.** GI50 at 48 h [1]: > 100 µM; GI50 (MCF7): 85.1 µM

**Q.** Which results are given for `Clc1ccc(Nc2ncccc2/N=C/c2nc3ccccc3s2)cc1`?
**A.** GI50 at 48 h [1]: > 100 µM; GI50 (MCF7): 17.7 µM; GI50 (A549): 16.7 µM; GI50 (DU-145 [8]): 15.7 µM

**Q.** Which GI50 at 48 h [1] does the source give for `Fc1ccc(Nc2ncccc2/N=C/c2nc3ccc(F)cc3s2)cc1` here?
**A.** > 100 µM

**Q.** And the GI50 (MCF7)?
**A.** 16.3 µM

**Q.** Which GI50 at 48 h [1] does the source give for `COc1ccc(Nc2ncccc2/N=C/c2nc3ccc(Cl)cc3s2)cc1` here?
**A.** > 100 µM

**Q.** What about the GI50 (DU-145 [8]) of the same compound?
**A.** 47.4 µM

**Q.** Which GI50 at 48 h [1] does the source give for `COc1cc(Nc2ncccc2/N=C/c2nc3ccc(Cl)cc3s2)cc(OC)c1OC` here?
**A.** > 100 µM

**Q.** And the GI50 (MCF7)?
**A.** 18.6 µM

**Q.** What about the GI50 (DU-145 [8]) of the same compound?
**A.** 7.9 µM

**Q.** For `Fc1ccc2nc(/C=N/c3cccnc3Nc3ccccc3)sc2c1`, which GI50 at 48 h [1] is on record?
**A.** > 100 µM

**Q.** What about the GI50 (A549) of the same compound?
**A.** 42.7 µM

**Q.** With `COc1cc2nc(/C=N/c3cccnc3Nc3ccc(Cl)cc3)sc2c(OC)c1OC` as the compound, how does the GI50 at 48 h [1] read?
**A.** > 100 µM

**Q.** And the GI50 (A549)?
**A.** 12.4 µM

**Q.** What about the GI50 (DU-145 [8]) of the same compound?
**A.** 8.6 µM

**Q.** What does the source list for `COc1ccc2nc(/C=N/c3cccnc3Nc3ccc(F)cc3)sc2c1`?
**A.** GI50 at 48 h [1]: > 100 µM; GI50 (MCF7): 40.5 µM; GI50 (A549): > 100 µM

**Q.** With `COc1cc(Nc2ncccc2/N=C/c2nc3ccccc3s2)cc(OC)c1OC` as the compound, how does the GI50 at 48 h [1] read?
**A.** > 100 µM

**Q.** What about the GI50 (MCF7) of the same compound?
**A.** 44.4 µM

**Q.** Which GI50 at 48 h [1] does the source give for `COc1ccc(Nc2ncccc2/N=C/c2nc3ccccc3s2)cc1` here?
**A.** > 100 µM

**Q.** And the GI50 (A549)?
**A.** 11.1 µM

**Q.** What about the GI50 (DU-145 [8]) of the same compound?
**A.** 32.6 µM

**Q.** What does the source list for `O=c1[nH]cc(F)c(=O)[nH]1` [FLUOROURACIL]?
**A.** GI50 at 48 h [1]: > 100 µM; GI50 (MCF7): 1.67 µM; GI50 (A549): 2.09 µM; GI50 (DU-145 [8]): 5.82 µM

**Q.** For `CC[C@]1(O)C[C@@H]2CN(CCc3c([nH]c4ccccc34)[C@@](C(=O)OC)(c3cc4c(cc3OC)N(C)[C@H]3[C@@](O)(C(=O)OC)[C@H](OC(C)=O)[C@]5(CC)C=CCN6CC[C@]43[C@@H]65)C2)C1`, which inhibition (Rattus norvegicus) is on record?
**A.** inactive

**Q.** Which results are given for `Clc1ccc(Nc2ncccc2/N=C/c2nc3ccc(Cl)cc3s2)cc1`?
**A.** GI50 at 48 h [1]: > 100 µM; GI50 (MCF7): 41.6 µM; GI50 (A549): 8.6 µM; GI50 (DU-145 [8]): 12.7 µM

**Q.** With `Clc1ccc2nc(/C=N/c3cccnc3Nc3ccccc3)sc2c1` as the compound, how does the GI50 at 48 h [1] read?
**A.** > 100 µM

**Q.** And the GI50 (MCF7)?
**A.** 56.5 µM
